Published values from different studies.
Compare with care: the assays were run in different laboratories.
Target: Serine/threonine-protein kinase PAK 4 (PAK4, Homo sapiens, UniProt O96013)

Compound	test	conditions	endpoint	value
C1=C/COCc2cc(ccc2OCCN2CCCC2)Nc2nccc(n2)-c2cccc(c2)COC/1	binding	0.1 µM	remaining binding	94%
C[C@H]1CC[C@H](n2c3cnccc3c3cnc(Nc4ccc5c(n4)CCN(C(=O)CO)C5)nc32)CC1	cell-free assay	1 µM	remaining signal	92%
CC(C)S(=O)(=O)c1ccc2nccc(Nc3ccc4sc(C5CCCC5)nc4c3)c2c1	enzyme activity, inhibitor	1 µM	activity vs control	104%
C=CC(=O)N1CCC[C@@H](n2nc(-c3ccc(Oc4ccccc4)cc3)c3c(N)ncnc32)C1	enzyme activity, inhibitor	1 µM	inhibition	6%
Cc1cc(O)c(-c2ccc([C@@H](C)CN(C)C)cc2)c2c1[nH]c(=O)c1sccc12	cell-free assay, inhibitor	0.1 µM, lysate	inhibition	-7.15%
CCCCC(=O)Nc1ccc(-c2ccc3ncn(CCC)c(=O)c3c2)cn1	binding, competition with immobilised ligand	0.5 µM	remaining binding	98%
N#Cc1ccc(NC(=O)Nc2ccccc2)cc1	cell-free assay, competition with immobilised ligand	25 µM	remaining binding	85%
COc1ccc2oc(-c3ccc4nc(N)oc4c3)c/c(=N\c3ccccc3NC(=O)CCN)c2c1	binding	1 µM	remaining binding	104%
COc1ccc2[nH]c3c4[nH]c5ccc(OC)cc5c4c4c(c3c2c1)C(=O)NC4=O	binding	1 µM	remaining binding	90%
CC#CC(=O)N1CCC[C@H]1c1nc(-c2ccc(C(=O)Nc3ccccn3)cc2)c2c(N)nccn12	enzyme activity, inhibitor	1 µM	inhibition	0%
